This is a sample that favours compounds with a hit; in the whole collection about 2.2% have one here.
FGF22 binding = binders of human FGF22 protein, primary screen, FGF22 synaptogenesis inhibitor project, biophysical, thermal shift, single point; activity (Tm shift, normalised), % at 9.99 µM; 340,000 compounds, 1.5% hits; AID 651658, 2012; recombinant FGF22 thermal shift, SYPRO orange fluorescence; percent of sucrose octasulfate shift, DMSO zero;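 active = mean Tm shift, scaled 0 neutral to 100 positive control, at about 1.3% or above, every replicate too, limit read from the data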
Target sequence (Q9HCT0 whole entry, looked up): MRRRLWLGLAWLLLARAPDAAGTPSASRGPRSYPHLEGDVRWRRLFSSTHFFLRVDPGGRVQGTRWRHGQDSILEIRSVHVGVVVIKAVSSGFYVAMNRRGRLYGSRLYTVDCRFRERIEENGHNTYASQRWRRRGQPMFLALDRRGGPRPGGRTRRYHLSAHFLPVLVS
NR2E3 ag-1 = inhibitors of NR2E3-RetCOR corepressor binding, primary screen, NR2E3 agonist project, biochemical, TR-FRET, GST-NR2E3, biotin-RetCOR | Photoreceptor-specific nuclear receptor (Homo sapiens), Q9Y5X4 | 1536-well | inhibition of corepressor binding, % at 4.78 µM | 320,000 compounds, 0.12% hits | AID 2300, 2010;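 active = percent inhibition above the cutoff of mean plus 3 SD of all tested compounds, set per screening campaign, cut at about 20% in these data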;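 note: 0% = DMSO wells and 100% = biotin wells as full block of FRET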
Target sequence (Q9Y5X4 whole entry, looked up): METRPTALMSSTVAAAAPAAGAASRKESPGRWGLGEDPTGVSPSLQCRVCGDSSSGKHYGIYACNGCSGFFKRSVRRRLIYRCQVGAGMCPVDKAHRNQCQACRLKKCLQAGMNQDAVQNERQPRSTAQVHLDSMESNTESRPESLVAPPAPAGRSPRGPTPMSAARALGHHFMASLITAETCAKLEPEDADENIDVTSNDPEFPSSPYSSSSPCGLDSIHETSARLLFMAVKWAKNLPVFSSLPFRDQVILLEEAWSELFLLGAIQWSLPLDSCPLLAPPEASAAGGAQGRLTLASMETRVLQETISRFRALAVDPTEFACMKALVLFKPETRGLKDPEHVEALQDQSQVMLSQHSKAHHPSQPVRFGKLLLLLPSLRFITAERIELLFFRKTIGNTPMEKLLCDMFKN
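Assay system: NR2E3–RetCOR corepressor complex. Quantity: 1.35 nM GST-NR2E3. Buffer or medium: pH 7.5 Tris-based buffer. Reagent: biotinylated RetCOR corepressor at 7 nM final. Schedule: 5 h at 4 °C. Detection: TR-FRET, emission read at 617 and 671 nm. Replicates: one well per compound, singlicate testing.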
miR-122 sensor = miR-122 Renilla sensor signal increase in Huh7, primary screen, miR-122 inhibitor project, cell-based, single point, plate reader. Huh7 miR-122 Renilla luciferase sensor, 48 h; neutral wells = 0, positive control = 100. activation (reporter increase), % at 12.5 µM. 340,000 compounds, 0.3% hits;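 active = mean replicate activation score at least 90 and every replicate individually at or above 90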;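 note: higher luciferase means less miR-122 activity so hits act as miR-122 inhibitors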
697 NFkB inh = inhibitors of PMA/ionomycin-induced NF-kB reporter, 697 cells, primary screen, B-cell NF-kB inhibitor project, cell-based, luminescence, uHTS. 697 B-cell NF-kB luciferase reporter, 16 h. inhibition, % at 4 µM. 330,000 compounds, 0.33% hits. AID 435022, 2010; in the data active = inhibition above about 35%
Jurkat NFkB inh = inhibitors of induced NF-kB luciferase reporter, primary screen, TCR NF-kB activation inhibitor project, cell-based, luminescence, uHTS | Jurkat, PMA/ionomycin-induced NF-kB luciferase reporter | inhibition, % at 4 µM | 330,000 compounds, 0.53% hits | AID 435003, 2010; in the data active = inhibition above about 50%
NR2E3 ag-2 = NR2E3 agonists in two-hybrid cells, primary screen, cell-based, luminescence, CHO-S, Gal4-NCOR/VP16-NR2E3; inhibition of corepressor binding, % at 3.98 µM; Photoreceptor-specific nuclear receptor (Homo sapiens), Q9Y5X4; luciferase; 360,000 compounds, 0.35% hits;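 active = inhibition above the mean of all tested compounds plus 3 SD, cut at about 70% in these data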;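 note: 0% = DMSO with NR2E3 transfected cells and 100% = cells lacking NR2E3 construct; higher means lower luciferase signal from less NR2E3 corepressor binding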
Jurkat NFkB conf = PMA/ionomycin-induced NF-kB reporter inhibitors, Jurkat retest, confirmation, T-cell NF-kB inhibitor project, cell-based, luminescence, single concentration | shares compounds with Jurkat NFkB inh | Jurkat NF-kB luciferase, 16 h | inhibition, % at 4 µM | 2,700 compounds, 27% hits | AID 435020, 2010;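 active = inhibition reaching about 45% at 4 µM in either replicate, limit read from the data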;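 note: plate controls were PMA/ionomycin stimulated DMSO wells for no effect and unstimulated DMSO wells for full effect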
697 NFkB conf = PMA/ionomycin-induced NF-kB reporter inhibitors, 697 retest, confirmation, B-cell NF-kB inhibitor project, cell-based, luminescence, single concentration; shares compounds with 697 NFkB inh; 697 B-cell NF-kB luciferase, 16 h; inhibition, % at 4 µM; 2,000 compounds, 35% hits; AID 449746, 2010; in the data active = inhibition mostly above about 28%, no sharp cut-off; inactive = mostly below about 22%
* marks the source's active call; other numbers are inactive results; i = inactive; nt = no result given; [ ] = remark or other dose.

SMILES	FGF22 binding	NR2E3 ag-1	miR-122 sensor	697 NFkB inh	Jurkat NFkB inh	NR2E3 ag-2	Jurkat NFkB conf	697 NFkB conf
Cc1ccc(NC(=O)c2noc3c2CCCCC3)cc1C	nt	-2	-16	-317	-248	-57	-114	-306
CCOC(=O)/C(C#N)=C\c1cc(C)n(-c2ccccc2)c1C	nt	-3	5	-286	-126	-4	nt	-106
CC(C)(C)c1ccc(-c2cc(-c3ccccc3O)[nH]n2)cc1	0	2	11	-368	-97	7	nt	-220
C[C@@H]1CN([C@H](C)CO)C(=O)c2cc(NC(=O)C3CC3)ccc2O[C@@H]1CN(C)Cc1ccc(Oc2ccccc2)cc1	-1	nt	7[16.7 µM]	nt	nt	nt	nt	nt
CCCCCCCCn1ccc(=N)cc1	0	-1	-4	78*	80*	9	73*	64*
CC(C)(O)c1[nH]c2ccc(C#N)cc2c1C(C)(C)O	0	2	nt	59*	63*	nt	88*	60*
Nc1c(-c2ccc(Cl)cc2)cnc2c(-c3ccc(F)cc3)cnn12	0	0	0	-263	-173	-150	-135	-224
CC(C)c1ccc(-c2nnn(CCC(=O)O)n2)cc1	nt	-2	-2	71*	60*	37	62*	70*
C[C@@H]1CCCCO[C@H](CN(C)Cc2ccc(C(=O)O)cc2)[C@H](C)CN([C@H](C)CO)C(=O)c2cc(NS(=O)(=O)c3cccs3)ccc2O1	0	nt	0[16.7 µM]	nt	nt	nt	nt	nt
CC1CCN(c2ncnc3c2cnn3-c2ccccc2)CC1	0	1	0	-185	-187	-128	-106	nt
CCC(C)c1ccc(NC(=O)c2cccs2)cc1 (stereo not given)	nt	4	0	-381	-187	-150	-137	-294
CCCc1cc(-c2ccc3c(c2)COc2c4ccccc4nn2-3)on1	0	2	2	-238	-201	-103	-94	nt
CCOc1ccc(/C=C2\SC(=S)N(CCC(=O)O)C2=O)cc1	nt	-5	nt	77*	52*	10	61*	66*
Cc1ccc(-c2nc3cc(N)ccc3o2)cc1Br	0	5	nt	-140	-160	-128	-88	nt
CN1CCN(c2ccc(-c3cccc(NC(=O)COc4ccccc4)c3)nn2)CC1	0	1	11	-133	-175	-97	-73	nt
C(=N\Nc1nc(Nc2ccccc2)nc(N2CCOCC2)n1)/c1c[nH]c2ccccc12	nt	-1	nt	60*	82*	nt	-3	49*
CC(=O)c1ccc(Nc2ccc(-c3ccccc3F)nn2)cc1	0	1	9	-182	-161	-140	-121	nt
CCOc1ccc2nc(NC(=O)c3ccoc3C)sc2c1	nt	2	-4	-374	-168	-175	-106	-322
C[C@H](CO)N1C[C@H](C)[C@H](CN(C)Cc2ccncc2)Oc2ncc(-c3cccc(C#N)c3)cc2C1=O	0	nt	1[16.7 µM]	nt	nt	nt	nt	nt
COc1ccc(N/C=C/C(=O)c2ccc(Cl)cc2)cc1	nt	-2	nt	-195	-174	-140	-1	nt
O=[N+]([O-])c1ccc(N=Nc2ccc(O)cc2O)cc1	nt	3	-5	63*	59*	-10	-12	-45
CSc1ccc(/C=C/C(=O)Nc2ccccc2)cc1	0	2	-5	-110	-240	-101	-149	nt
O=[N+]([O-])c1ccccc1OCc1nc(-c2cccs2)no1	42	-1	nt	-166	-162	-200	-121	nt
Clc1ccccc1-c1nc(-c2ccc(Br)o2)no1	0	6	nt	-257	-163	-138	-141	-264
CC(=O)Nc1ccc2nc(NC(=O)COc3ccccc3)sc2c1	0	1	-6	9	6	-23	nt	nt
SMILES	FGF22 binding	NR2E3 ag-1	miR-122 sensor	697 NFkB inh	Jurkat NFkB inh	NR2E3 ag-2	Jurkat NFkB conf	697 NFkB conf
Cc1ccoc1C(=O)Nc1ccc2ccccc2c1	0	-4	6	-444	-211	-110	-122	-388
CC(C)(C)Nc1ncnc2c1cnn2-c1ccccc1	0	3	0	-218	-173	-97	-127	nt
O=S1(=O)C=C(Sc2nc3ccccc3s2)c2ccccc21	nt	-4	nt	-477	97*	nt	92*	i
C[C@H]1O[C@@H](O[C@H]2[C@@H](O)C[C@H](O[C@H]3[C@@H](O)C[C@H](O[C@H]4CC[C@@]5(C)[C@H](CC[C@@H]6[C@@H]5C[C@@H](O)[C@]5(C)[C@@H](C7=CC(=O)OC7)CC[C@]65O)C4)O[C@@H]3C)O[C@@H]2C)C[C@H](O)[C@@H]1O	0	0	-18	92*	96*	-23	97*	93*
CCc1cc2c(Sc3nc4ccccc4s3)ncnc2s1	nt	0	nt	83*	100*	2	96*	64*
COc1ccc(-c2nc(-c3ccccn3)no2)cc1	0	-5	nt	48*	77*	36	86*	39*
CC(C)(O)C#Cc1ccc(CN2CCCC(CO)(Cc3cccc(Cl)c3)C2)cc1 (stereo not given)	0	2	nt	-4	-12	6	nt	nt
Cc1nc2ccc(NC(=O)c3cc(Cl)ccn3)cc2s1	0	0	-1	-197	-162	-150	-109	nt
O=C1/C(=C/Nc2ccc3c(c2)OCO3)CCc2ccccc21	nt	-1	8	-469	-58	-114	nt	-251
Cc1ccc(C(=O)OCC(=O)c2ccccc2)cc1	0	0	-4	-120	-169	-141	-63	nt
Cc1nc(OCc2ccccc2)c2ccccc2n1	nt	0	1	-10	13	-5	nt	nt
Cc1cccc(-c2cc3nc4c(c(NCc5ccco5)n3n2)CCCC4)c1	nt	-1	-4	-264	-154	-100	-99	-295
COc1ccc2oc(C(=O)N3CCc4ccccc43)c(C)c2c1	0	1	137*	-383	-226	-150	-77	-499
Cc1cccc(NC(=O)[C@H](Cc2c[nH]c3ccccc23)NC(=O)[C@@H]2Cc3ccccc3CN2)c1	0	-2	-8	i	-65	-39	nt	1

Assay outcomes: PubChem BioAssay, several laboratories
